Test results from ChEMBL document CHEMBL3352188, “Synthesis, antimicrobial and molecular docking studies of enantiomerically pure N-alkylated β-amino alcohols from phenylpropanolamines” (2014).
≈ marks a conversion by molar mass, not a printed value. Calls of active or inactive are those of the source. The calls are words filed in the database; no cut-off is given here.

Assays:
Pseudomonas aeruginosa [1] = test: Antimicrobial activity against Pseudomonas aeruginosa MTCC 741 at 1 mg/disc after 24 hrs by disc diffusion assay; type: functional
Outline: (§1)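 Disc diffusion on Mueller Hinton agar. Inoculum was grown in MHB for 24 h at 37 °C, swabbed onto the plates and dried for 10 min. Discs with 1 mg compound were left 30 min at room temperature for diffusion, then incubated at 37 °C for 24 h. Inhibition zone was read in mm; run twice. Solvent was the negative control, streptomycin the positive control.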

Candida albicans [2] = test: Antimicrobial activity against Candida albicans MTCC 227 at 1 mg/disc after 24 hrs by disc diffusion assay; type: functional
Malassezia pachydermatis [3] = test: Antimicrobial activity against Malassezia pachydermatis at 1 mg/disc after 24 hrs by disc diffusion assay; type: functional
Bacillus subtilis [4] = test: Antimicrobial activity against Bacillus subtilis MTCC 441 after 24 hrs by two fold dilution method; type: functional; conditions: MTCC 441, 24 h
Outline: (§2)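 Broth two-fold serial dilution in 96-well plates from 1000 to 7.81 µg/mL, compound in DMSO (2%). Inoculum was grown in MHB for 24 h at 37 °C; plates were incubated 24 h at 37 °C. 5 µL of broth was spotted onto MHA; MIC was the lowest concentration with no visible growth on agar. Streptomycin was the positive control.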

Micrococcus luteus [5] = test: Antimicrobial activity against Micrococcus luteus MTCC 106 after 24 hrs by two fold dilution method; type: functional; conditions: MTCC 106, 24 h; outline: as §2
Klebsiella aerogenes [6] = test: Antimicrobial activity against Enterobacter aerogenes MTCC 111 after 24 hrs by two fold dilution method; type: functional; conditions: MTCC 111, 24 h; outline: as §2
Staphylococcus aureus [7] = test: Antimicrobial activity against Staphylococcus aureus MTCC 96 after 24 hrs by two fold dilution method; type: functional; conditions: MTCC 96, 24 h; outline: as §2
Salmonella typhimurium [8] = test: Antimicrobial activity against Salmonella typhimurium MTCC 1251 after 24 hrs by two fold dilution method; type: functional, Salmonella enterica subsp. enterica serovar Typhimurium; conditions: Salmonella enterica, MTCC 1251, 24 h; outline: as §2
Klebsiella pneumoniae [9] = test: Antimicrobial activity against Klebsiella pneumoniae MTCC 109 after 24 hrs by two fold dilution method; type: functional; conditions: MTCC 109, 24 h; outline: as §2
Proteus vulgaris [10] = test: Antimicrobial activity against Proteus vulgaris MTCC 1771 after 24 hrs by two fold dilution method; type: functional; conditions: MTCC 1771, 24 h; outline: as §2
Staphylococcus aureus [11] = test: Antimicrobial activity against methicillin-resistant Staphylococcus aureus MTCC 96 after 24 hrs by two fold dilution method; type: functional; conditions: MTCC 96, 24 h; outline: as §2
[12] = test system: Salmonella enterica subsp. enterica serovar Paratyphi B; test: Antimicrobial activity against Salmonella paratyphi B after 24 hrs by two fold dilution method; type: functional; outline: as §2
Shigella flexneri [13] = test: Antimicrobial activity against Shigella flexneri MTCC 1457 after 24 hrs by two fold dilution method; type: functional; conditions: MTCC 1457, 24 h; outline: as §2
Pseudomonas aeruginosa [14] = test: Antimicrobial activity against Pseudomonas aeruginosa MTCC 741 after 24 hrs by two fold dilution method; type: functional; conditions: MTCC 741, 24 h; outline: as §2
Candida albicans [15] = test: Antimicrobial activity against Candida albicans MTCC 227 after 48 to 72 hrs by two fold dilution method; type: functional
Outline: (§3)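 Yeast was grown in Sabouraud dextrose broth at 28 °C for 48 h and tested per CLSI reference methods. Two-fold serial dilutions from 1000 to 7.81 µg/mL, compound in DMSO (2%), in 96-well plates, incubated 48–72 h at 28 °C. MIC was the lowest concentration with no visible fungal growth. Ketoconazole was the positive control.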

Malassezia pachydermatis [16] = test: Antimicrobial activity against Malassezia pachydermatis after 48 to 72 hrs by two fold dilution method; type: functional; outline: as §3
Bacillus subtilis [17] = test: Bactericidal activity against Bacillus subtilis MTCC 441 after 24 hrs by two fold dilution method; type: functional; conditions: MTCC 441, 24 h
Outline: (§4)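 Tubes held 5 mL MHB with two-fold dilutions from 1000 to 7.81 µg/mL and were inoculated with 5 × 10^5 to 1 × 10^6 cells in 0.1 mL MHB, incubated without shaking. Turbidity was checked at 20 h, tubes vortexed and re-incubated 4 h.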

Micrococcus luteus [18] = test: Bactericidal activity against Micrococcus luteus MTCC 106 after 24 hrs by two fold dilution method; type: functional; conditions: MTCC 106, 24 h; outline: as §4
Klebsiella aerogenes [19] = test: Bactericidal activity against Enterobacter aerogenes MTCC 111 after 24 hrs by two fold dilution method; type: functional; conditions: MTCC 111, 24 h; outline: as §4
Staphylococcus aureus [20] = test: Bactericidal activity against Staphylococcus aureus MTCC 96 after 24 hrs by two fold dilution method; type: functional; conditions: MTCC 96, 24 h; outline: as §4
Salmonella typhimurium [21] = test: Bactericidal activity against Salmonella typhimurium MTCC 1251 after 24 hrs by two fold dilution method; type: functional, Salmonella enterica subsp. enterica serovar Typhimurium; conditions: Salmonella enterica, MTCC 1251, 24 h; outline: as §4
Klebsiella pneumoniae [22] = test: Bactericidal activity against Klebsiella pneumoniae MTCC 109 after 24 hrs by two fold dilution method; type: functional; conditions: MTCC 109, 24 h; outline: as §4
Proteus vulgaris [23] = test: Bactericidal activity against Proteus vulgaris MTCC 1771 after 24 hrs by two fold dilution method; type: functional; conditions: MTCC 1771, 24 h; outline: as §4
Staphylococcus aureus [24] = test: Bactericidal activity against methicillin-resistant Staphylococcus aureus MTCC 96 after 24 hrs by two fold dilution method; type: functional; conditions: MTCC 96, 24 h; outline: as §4
[25] = test system: Salmonella enterica subsp. enterica serovar Paratyphi B; test: Bactericidal activity against Salmonella paratyphi B after 24 hrs by two fold dilution method; type: functional; outline: as §4
Shigella flexneri [26] = test: Bactericidal activity against Shigella flexneri MTCC 1457 after 24 hrs by two fold dilution method; type: functional; conditions: MTCC 1457, 24 h; outline: as §4
Pseudomonas aeruginosa [27] = test: Bactericidal activity against Pseudomonas aeruginosa MTCC 741 after 24 hrs by two fold dilution method; type: functional; conditions: MTCC 741, 24 h; outline: as §4
Candida albicans [28] = test: Fungicidal activity against Candida albicans MTCC 227 after 48 to 72 hrs by two fold dilution method; type: functional
Malassezia pachydermatis [29] = test: Fungicidal activity against Malassezia pachydermatis after 48 to 72 hrs by two fold dilution method; type: functional
Bacillus subtilis [30] = test: Antimicrobial activity against Bacillus subtilis MTCC 441 at 1 mg/disc after 24 hrs by disc diffusion assay; type: functional; outline: as §1
Micrococcus luteus [31] = test: Antimicrobial activity against Micrococcus luteus MTCC 106 at 1 mg/disc after 24 hrs by disc diffusion assay; type: functional; outline: as §1
Klebsiella aerogenes [32] = test: Antimicrobial activity against Enterobacter aerogenes MTCC 111 at 1 mg/disc after 24 hrs by disc diffusion assay; type: functional; outline: as §1
Staphylococcus aureus [33] = test: Antimicrobial activity against Staphylococcus aureus MTCC 96 at 1 mg/disc after 24 hrs by disc diffusion assay; type: functional; outline: as §1
Salmonella typhimurium [34] = test: Antimicrobial activity against Salmonella typhimurium MTCC 1251 at 1 mg/disc after 24 hrs by disc diffusion assay; type: functional, Salmonella enterica subsp. enterica serovar Typhimurium; outline: as §1
Klebsiella pneumoniae [35] = test: Antimicrobial activity against Klebsiella pneumoniae MTCC 109 at 1 mg/disc after 24 hrs by disc diffusion assay; type: functional; outline: as §1
Proteus vulgaris [36] = test: Antimicrobial activity against Proteus vulgaris MTCC 1771 at 1 mg/disc after 24 hrs by disc diffusion assay; type: functional; outline: as §1
Staphylococcus aureus [37] = test: Antimicrobial activity against […] Staphylococcus aureus MTCC 96 at 1 mg/disc after 24 hrs by disc diffusion assay; type: functional; outline: as §1
[38] = test system: Salmonella enterica subsp. enterica serovar Paratyphi B; test: Antimicrobial activity against Salmonella paratyphi B at 1 mg/disc after 24 hrs by disc diffusion assay; type: functional; outline: as §1
Shigella flexneri [39] = test: Antimicrobial activity against Shigella flexneri MTCC 1457 at 1 mg/disc after 24 hrs by disc diffusion assay; type: functional; outline: as §1

Row | Compound | inhibition zone (IZ) (Pseudomonas aeruginosa [1]) [mm] | inhibition zone (IZ) (Candida albicans [2]) | inhibition zone (IZ) (Malassezia pachydermatis [3]) [mm] | MIC (Bacillus subtilis [4]) [µg/mL] | MIC (Micrococcus luteus [5]) [µg/mL] | MIC (Klebsiella aerogenes [6]) [µg/mL] | MIC (Staphylococcus aureus [7]) [µg/mL] | MIC (Salmonella typhimurium [8]) [µg/mL] | MIC (Candida albicans [15]) [µg/mL] | MIC (Malassezia pachydermatis [16]) [µg/mL] | inhibition zone (IZ) (Bacillus subtilis [30]) | inhibition zone (IZ) (Micrococcus luteus [31]) [mm] | inhibition zone (IZ) (Klebsiella aerogenes [32]) | inhibition zone (IZ) (Staphylococcus aureus [33]) | inhibition zone (IZ) (Salmonella typhimurium [34]) [mm] | inhibition zone (IZ) (Klebsiella pneumoniae [35]) | inhibition zone (IZ) (Proteus vulgaris [36]) [mm] | inhibition zone (IZ) (Staphylococcus aureus [37]) | inhibition zone (IZ) [38] | inhibition zone (IZ) (Shigella flexneri [39]) | other results
1 | COc1ccc([C@@H](C)N[C@@H](C)[C@H](O)c2ccccc2)cc1.Cl | 15 | 17 mm | 18 | 125 | 125 | 125 | 125 | 250 | 62.5 | 62.5 | 14 mm | 15 | 14 mm | 15 mm | 13 | 18 mm | 17 | 15 mm | 16 mm | 18 mm | MIC (Klebsiella pneumoniae [9]): 62.5 µg/mL; MIC (Proteus vulgaris [10]): 62.5 µg/mL; MIC (Staphylococcus aureus [11]): 125 µg/mL; MIC [12]: 125 µg/mL; MIC (Shigella flexneri [13]): 31.2 µg/mL; MIC (Pseudomonas aeruginosa [14]): 125 µg/mL; MBC (Bacillus subtilis [17]): 250 µg/mL; MBC (Micrococcus luteus [18]): 250 µg/mL; MBC (Klebsiella aerogenes [19]): 125 µg/mL; MBC (Staphylococcus aureus [20]): 250 µg/mL; MBC (Salmonella typhimurium [21]): 500 µg/mL; MBC (Klebsiella pneumoniae [22]): 125 µg/mL; MBC (Proteus vulgaris [23]): 62.5 µg/mL; MBC (Staphylococcus aureus [24]): 250 µg/mL; MBC [25]: 125 µg/mL; MBC (Shigella flexneri [26]): 31.2 µg/mL; MBC (Pseudomonas aeruginosa [27]): 250 µg/mL; MFC (Candida albicans [28]): 62.5 µg/mL; MFC (Malassezia pachydermatis [29]): 62.5 µg/mL
2 | C[C@H](N[C@H](C)c1ccccc1)[C@H](O)c1ccccc1.Cl | 16 | 14 mm | 15 | 125 | 125 | 125 | 62.5 | 250 | 125 | 125 | 14 mm | 14 | 13 mm | 16 mm | 11 | 13 mm | 12 | 11 mm | 14 mm | 16 mm | MIC (Klebsiella pneumoniae [9]): 250 µg/mL; MIC (Proteus vulgaris [10]): 250 µg/mL; MIC (Staphylococcus aureus [11]): 250 µg/mL; MIC [12]: 125 µg/mL; MIC (Shigella flexneri [13]): 250 µg/mL; MIC (Pseudomonas aeruginosa [14]): 62.5 µg/mL; MBC (Bacillus subtilis [17]): 125 µg/mL; MBC (Micrococcus luteus [18]): 250 µg/mL; MBC (Klebsiella aerogenes [19]): 250 µg/mL; MBC (Staphylococcus aureus [20]): 62.5 µg/mL; MBC (Salmonella typhimurium [21]): 500 µg/mL; MBC (Klebsiella pneumoniae [22]): 500 µg/mL; MBC (Proteus vulgaris [23]): 500 µg/mL; MBC (Staphylococcus aureus [24]): 500 µg/mL; MBC [25]: 250 µg/mL; MBC (Shigella flexneri [26]): 500 µg/mL; MBC (Pseudomonas aeruginosa [27]): 125 µg/mL; MFC (Candida albicans [28]): 125 µg/mL; MFC (Malassezia pachydermatis [29]): 125 µg/mL
3 | CC(=O)N1CCN(c2ccc(OCC3COC(Cn4ccnc4)(c4ccc(Cl)cc4Cl)O3)cc2)CC1 (stereo not given) [KETOCONAZOLE] | – | 28 mm | 26 | – | – | – | – | – | 25 (≈ 47 µM) | 25 (≈ 47 µM) | – | – | – | – | – | – | – | – | – | – | –
4 | CC[C@H](C)N[C@H](C)[C@@H](O)c1ccccc1.Cl (mixture of isomers) | 10 | inactive | 10 | – | – | – | – | – | – | – | inactive | 10 | inactive | inactive | 10 | inactive | 10 | inactive | inactive | inactive | –
